Data on 23 molecules can be found in ChEMBL document CHEMBL1142384, “Gamma-carboline derivatives with anti-bovine viral diarrhea virus (BVDV) activity” (Bioorg Med Chem, 2008).

Molecules are shown by their SMILES.

Series [1] concerns Bovine viral diarrhea virus 1. In words: Antiviral activity against BVDV infected in MDBK cells assessed as reduction in viral induced cell destruction by MTT assay. It counts as functional, organism-based. Particulars: Bovine viral diarrhea virus isolates and strains. The method, boiled down: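 BVDV (Nose strain) infected MDBK cells (1 × 10^4 cells/well) at multiplicity of infection 0.01. Cells incubated at 37 °C with various compound concentrations for 3 days. Viability of infected cells read by MTT.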

The nature of series [2]: Cytotoxicity against mock-infected MDBK cells by LDH method. It counts as cell-based, Bos taurus. Particulars: cattle. The method, boiled down: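 Mock-infected MDBK cells (1 × 10^4 cells/well) incubated at 37 °C with various compound concentrations for 3 days. Viability measured by the LDH method.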
Series [3] can be described thus: Selectivity index, ratio of CC50 for MDBK cells to EC50 for BVDV infected in MDBK cells. Type of series: functional. The method, boiled down: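 MDBK cells (1 × 10^4/well) were infected with BVDV Nose strain at MOI 0.01, or mock-infected, and held at 37 °C with various compound concentrations for 3 days. EC50 was taken from the reduction of virus-induced cell destruction, measured as MTT viability of infected cells. CC50 was taken from the reduction of viable cell number, measured by LDH in mock-infected cells. SI = CC50/EC50.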

In a further series the test system is HL-60. Put plainly: Growth inhibition of human HL60 cells. It counts as functional, cell-based.

By EC50 is commonly meant the concentration needed to bring the measured effect to its halfway point. Usually CC50 stands for the concentration at which the toxic effect on the cells reaches its halfway point. For `CCN(CC)CCn1c2ccccc2c2cnccc21`, the EC50 in series [1] came out at 8.9 µM. This molecule returned a CC50 in series [2] of 10 µM.
Consider `Cc1cncc2c1[nH]c1ccccc12`, for which the EC50 in series [1] turned out to be 0.55 µM. The molecule also displayed a cytotoxic concentration (CC50) in series [2] of 21 µM. The “Ratio CC50/EC50” value in series [3] was 38.2.
Take `CCCCn1c2ccccc2c2cnccc21`: in series [1], the EC50 turned out to be 9.2 µM. This molecule came in with a CC50 in series [2] of 14 µM.
With `CCn1c2ccccc2c2cnccc21`, in series [1], the EC50 amounted to 2 µM. Moreover, the half-maximal cytotoxic concentration (CC50) in series [2] worked out at 29 µM.
As for `CCCn1c2ccccc2c2cnccc21`, the EC50 in series [1] was determined as 8.2 µM. Moreover, in series [2], the midpoint of cytotoxicity, the CC50, lay at 26 µM.
As for `c1ccc(Cn2c3ccccc3c3cnccc32)cc1`, the half-maximal effective concentration (EC50) in series [1] was found to be 8.7 µM. The same molecule showed a CC50 in series [2] of 11 µM.
The like results for `c1ccc2c(c1)oc1ccccc12` [DIBENZOFURAN] were, in that order, 58 µM and more than 100 µM.
On the same counts, the results for `c1ccc2c(c1)[nH]c1ncccc12` are 93 µM and more than 100 µM.
Turning to `CC(C)n1c2ccccc2c2cnccc21`, the concentration for a half-maximal effect (EC50) in series [1] turned out to be 11 µM. Moreover, it took 30 µM to reach half-maximal cytotoxicity in series [2] (CC50).
For `c1ccc2c(c1)[nH]c1cnccc12` [NORHARMANE], in series [1], the EC50 turned out to be 8.8 µM. This molecule displayed a CC50 in series [2] of 78 µM.
On to `c1ccc2c(c1)Cc1ccccc1-2` [FLUORENE], for which the EC50 in series [1] was 71 µM. Further, in series [2], the CC50 was more than 100 µM.
By IC50 is commonly meant the point on the concentration scale where inhibition reaches its midpoint. Read a high IC50 as lower potency. With `Cc1nccc2[nH]c3ccccc3c12`, the EC50 in series [1] worked out at 0.58 µM. In series [2], this molecule had a CC50 of 9.7 µM. The “Ratio CC50/EC50” value in series [3] is 16.7. Besides, the IC50 with HL-60 was found to be 15.3 µM.
Regarding `c1ccc2c(c1)[nH]c1ccncc12`, in series [1], the EC50 came out at 2 µM. The midpoint of cytotoxicity in series [2], the CC50, lay at 40 µM. Moreover, in the series with HL-60, inhibition was half-maximal at 11.4 µM (IC50).
As for `CCCCCCn1c2ccccc2c2cnccc21`, the EC50 in series [1] is more than 7.4 µM. Further, the half-maximal cytotoxic concentration (CC50) in series [2] was 7.4 µM.
Turning to `Cn1c2ccccc2c2cnccc21`, the EC50 in series [1] worked out at 0.26 µM. Further, it took 29 µM to reach half-maximal cytotoxicity in series [2] (CC50). In addition, in series [3], the “Ratio CC50/EC50” value was 111.5.
For the molecule `c1ccc2c(c1)[nH]c1ccccc12` [CARBAZOLE], the EC50 in series [1] came out at 64 µM. Moreover, the CC50 in series [2] is more than 100 µM.
For the molecule `Cc1cccc2c1[nH]c1ccncc12`, the EC50 in series [1] turned out to be 1.7 µM. The molecule also yielded a CC50 in series [2] of 24 µM. The “Ratio CC50/EC50” value in series [3] is 14.1.
`Cc1cc2[nH]c3ccccc3c2cn1`: the EC50 in series [1] worked out at 2.2 µM. The molecule also yielded a CC50 in series [2] of 70 µM. For the same molecule, the “Ratio CC50/EC50” value in series [3] came to 31.8.
On the same counts, the results for `Cn1ccc2nc3ccccc3c-2c1` are 4.3 µM, 65 µM and 15.1.
On the same counts, the results for `Cc1ccc2[nH]c3ccncc3c2c1` are 3 µM, 12 µM and 4.
Regarding `c1ccc2c(c1)[nH]c1cccnc12`, in series [1], the EC50 was more than 100 µM. The same molecule had a CC50 in series [2] of more than 100 µM.
In the case of `Cc1ccc2c(c1)[nH]c1ccncc12`, the EC50 in series [1] was 1.1 µM. In series [2], this molecule came in with a CC50 of 24 µM. For the same molecule, the “Ratio CC50/EC50” value in series [3] was determined as 21.8.
As to `Cc1cccc2[nH]c3ccncc3c12`, the EC50 in series [1] worked out at 1.2 µM. In series [2], the CC50 stood at 16 µM. The “Ratio CC50/EC50” value in series [3] came to 13.3.
